# Assays:
# SNB-19 = assay: Anticancer activity against human SNB19 cells; assay type: functional; details: read-out: LC50 (the source's name)
# Summary of the method: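 Tested by the NCI in its 60-human-tumour-cell-line panel. Dose-response curves were run, and GI₅₀ (50% growth inhibition), TGI (total growth inhibition) and LC₅₀ (50% cell killing) were read as interpolated concentrations where the curves cross those levels.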
# HOP-92 = assay: Anticancer activity against human HOP92 cells; assay type: functional
# Summary of the method: (§1)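 NCI 60-human-tumour-cell-line panel. Selected analogues were first run at one dose, then some were carried into multi-dose testing. GI50 (50% growth inhibition), TGI (total growth inhibition) and LC50 (50% cell kill) were read as values interpolated where the dose–response curves cross these levels.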
# K562 = assay: Anticancer activity against human K562 cells; assay type: functional; summary of the method: as §1
# OVCAR-8 = assay: Cytotoxicity against human OVCAR8 cells assessed as cellular growth at 10 uM; assay type: functional
# Summary of the method: (§2)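 Single-dose screen run by the NCI across its 60-human-tumour-cell-line panel; growth recorded for each cell line.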
# SK-MEL-28 = assay: Anticancer activity against human SK-MEL-28 cells; assay type: functional; summary of the method: as §1
# UACC-62 = assay: Anticancer activity against human UACC62 cells; assay type: functional
# UO-31 = assay: Anticancer activity against human UO31 cells; assay type: functional; details: read-out: LC50 (the source's name)
# Malme-3M = assay: Cytotoxicity against human MALME-3M cells assessed as cellular growth at 10 uM; assay type: functional; summary of the method: as §2
# NCI-H23 = assay: Anticancer activity against human NCI-H23 cells; assay type: functional; summary of the method: as §1
# MOLT-4 = assay: Cytotoxicity against human MOLT4 cells assessed as cellular growth at 10 uM; assay type: functional; summary of the method: as §2
# MDA-MB-468 = assay: Anticancer activity against human MDA-MB-468 cells; assay type: functional; summary of the method: as §1
# OVCAR-3 = assay: Anticancer activity against human OVCAR3 cells; assay type: functional; summary of the method: as §1
# RXF 393 = assay: Anticancer activity against human RXF393 cells; assay type: functional; summary of the method: as §1
# HOP-62 = assay: Anticancer activity against human HOP62 cells; assay type: functional; summary of the method: as §1
# COLO 205 = assay: Anticancer activity against human COLO205 cells; assay type: functional; summary of the method: as §1
# A549 [1] = assay: Cytotoxicity against human A549 cells assessed as cellular growth at 10 uM; assay type: functional; summary of the method: as §2
# MCF7 = assay: Cytotoxicity against human MCF7 cells assessed as cellular growth at 10 uM; assay type: functional; summary of the method: as §2
# OVCAR-5 [2] = assay: Anticancer activity against human OVCAR5 cells; assay type: functional; summary of the method: as §1
# SF-295 [3] = assay: Anticancer activity against human SF295 cells; assay type: functional; details: read-out: LC50 (the source's name); summary of the method: as §1
# A549 [4] = assay: Anticancer activity against human A549 cells; assay type: functional; summary of the method: as §1
# SNB-75 [5] = assay: Anticancer activity against human SNB75 cells; assay type: functional; details: read-out: LC50 (the source's name); summary of the method: as §1
# ACHN [6] = assay: Cytotoxicity against human ACHN cells assessed as cellular growth at 10 uM; assay type: functional; summary of the method: as §2
# OVCAR-5 [7] = assay: Cytotoxicity against human OVCAR5 cells assessed as cellular growth at 10 uM; assay type: functional; summary of the method: as §2
# UACC-257 = assay: Anticancer activity against human UACC257 cells; assay type: functional
# MDA-MB-231 = assay: Anticancer activity against human MDA-MB-231 cells; assay type: functional; summary of the method: as §1
# SW-620 = assay: Anticancer activity against human SW620 cells; assay type: functional
# CAKI-1 = assay: Anticancer activity against human Caki1 cells; assay type: functional; summary of the method: as §1
# 786-0 = assay: Anticancer activity against human 786-0 cells; assay type: functional; summary of the method: as §1
# HCT-15 = assay: Anticancer activity against human HCT15 cells; assay type: functional; summary of the method: as §1
# NCI/ADR-RES = assay: Anticancer activity against human NCI/ADR-RES cells; assay type: functional; summary of the method: as §1
# SF-539 = assay: Cytotoxicity against human SF539 cells assessed as cellular growth at 10 uM; assay type: functional; summary of the method: as §2
# SF-295 [8] = assay: Cytotoxicity against human SF295 cells assessed as cellular growth at 10 uM; assay type: functional; summary of the method: as §2
# ACHN [9] = assay: Anticancer activity against human ACHN cells; assay type: functional; summary of the method: as §1
# BT-549 = assay: Anticancer activity against human BT549 cells; assay type: functional; summary of the method: as §1
# SK-MEL-5 = assay: Cytotoxicity against human SK-MEL-5 cells assessed as cellular growth at 10 uM; assay type: functional
# EKVX [10] = assay: Anticancer activity against human EKVX cells; assay type: functional; summary of the method: as §1
# M14 = assay: Anticancer activity against human M14 cells; assay type: functional; summary of the method: as §1
# PC-3 = assay: Cytotoxicity against human PC3 cells after 48 hrs by SRB assay; assay type: functional, cell-based; details: PC-3, 48 h
# Summary of the method: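 PC-3 cells grown in RPMI1640 with 10% FBS at 37 °C, 5% CO₂. Seeded in medium with 5% FBS; after 24 h, one plate fixed with 10% TCA as T₀. Compound or 0.1% DMSO vehicle added for 48 h, then TCA fixation and 0.4% SRB in 1% acetic acid. Dye solubilized in 10 mM Trizma base, absorbance read at 515 nm. IC50 is the concentration giving 50% reduction of the protein gain in controls.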
# HL-60(TB) = assay: Cytotoxicity against human HL-60(TB) cells assessed as cellular growth at 10 uM; assay type: functional; summary of the method: as §2
# SN12C = assay: Anticancer activity against human SN12C cells; assay type: functional; summary of the method: as §1
# EKVX [11] = assay: Cytotoxicity against human EKVX cells assessed as cellular growth at 10 uM; assay type: functional; summary of the method: as §2
# TK-10 = assay: Anticancer activity against human TK10 cells; assay type: functional
# SNB-75 [12] = assay: Cytotoxicity against human SNB75 cells assessed as cellular growth at 10 uM; assay type: functional
# U-251 = assay: Anticancer activity against human U251 cells; assay type: functional
# CCRF-CEM = assay: Cytotoxicity against human CCRF-CEM cells assessed as cellular growth at 10 uM; assay type: functional; summary of the method: as §2
# [13] = read-out: LC50 (the source's name)
structure (smiles),measurement,setting,value
Cc1ccc(C(=O)Nc2c(NC(=O)CCl)ccc3c2C(=O)c2ccccc2C3=O)cc1,CC50,SNB-19,27.6 µM
same,GI50,HOP-92,9.73 µM
same,LC50 (concentration giving 50% cell kill),HOP-92,> 50 µM
same,TGI,HOP-92,31.7 µM
same,GI50,K562,1.87 µM
same,LC50 (50% net cell kill),K562,> 50 µM
same,TGI,K562,4.04 µM
same,Activity,OVCAR-8,8.72%
same,GI50,SK-MEL-28,7.63 µM
same,TGI,SK-MEL-28,15.2 µM
same,CC50,SK-MEL-28; [13],30.1 µM
same,GI50,UACC-62,9.92 µM
same,TGI,UACC-62,17.9 µM
same,CC50,UACC-62; [13],32.2 µM
same,CC50,UO-31,41.3 µM
same,Activity,Malme-3M,-22.41%
same,GI50,NCI-H23,1.78 µM
same,LC50 (50% cell kill),NCI-H23,31.4 µM
same,TGI,NCI-H23,8.28 µM
same,Activity,MOLT-4,-23.17%
same,GI50,MDA-MB-468,0.83 µM
same,TGI,MDA-MB-468,1.82 µM
same,CC50,MDA-MB-468; [13],3.98 µM
same,GI50,OVCAR-3,1.35 µM
same,TGI,OVCAR-3,3.54 µM
same,CC50,OVCAR-3; [13],15.2 µM
same,GI50,RXF 393,7.84 µM
same,TGI,RXF 393,16.5 µM
same,CC50,RXF 393; [13],34.6 µM
same,GI50,HOP-62,2.97 µM
same,LC50 (50% cell kill),HOP-62,24.4 µM
same,TGI,HOP-62,9.49 µM
same,GI50,COLO 205,2.95 µM
same,LC50,COLO 205,23.7 µM
same,TGI,COLO 205,9.65 µM
same,Activity,A549 [1],-81.71%
same,Activity,MCF7,-79.28%
same,GI50,OVCAR-5 [2],11.3 µM
same,TGI,OVCAR-5 [2],19.2 µM
same,CC50,OVCAR-5 [2]; [13],32.7 µM
same,CC50,SF-295 [3],42.2 µM
same,GI50,A549 [4],12.3 µM
same,TGI,A549 [4],29.2 µM
same,CC50,A549 [4]; [13],> 50 µM
same,CC50,SNB-75 [5],30.5 µM
same,Activity,ACHN [6],21.92%
same,Activity,OVCAR-5 [7],109.55%
same,GI50,UACC-257,1.61 µM
same,TGI,UACC-257,6.27 µM
same,CC50,UACC-257; [13],24.3 µM
same,GI50,MDA-MB-231,6.51 µM
same,TGI,MDA-MB-231,> 50 µM
same,CC50,MDA-MB-231; [13],> 50 µM
same,GI50,SW-620,1.87 µM
same,TGI,SW-620,9.31 µM
same,CC50,SW-620; [13],> 50 µM
same,GI50,CAKI-1,6.87 µM
same,TGI,CAKI-1,15.2 µM
same,CC50,CAKI-1; [13],33.7 µM
same,GI50,786-0,9.48 µM
same,TGI,786-0,17.2 µM
same,CC50,786-0; [13],31.2 µM
same,LC50,HCT-15,28.4 µM
same,GI50,NCI/ADR-RES,9.46 µM
same,TGI,NCI/ADR-RES,30.7 µM
same,CC50,NCI/ADR-RES; [13],> 50 µM
same,Activity,SF-539,-31.42%
same,Activity,SF-295 [8],79.7%
same,GI50,ACHN [9],7.18 µM
same,TGI,ACHN [9],14.3 µM
same,CC50,ACHN [9]; [13],28.6 µM
same,GI50,BT-549,2.58 µM
same,TGI,BT-549,16.3 µM
same,CC50,BT-549; [13],> 50 µM
same,Activity,SK-MEL-5,-98.72%
same,GI50,EKVX [10],1.98 µM
same,TGI,EKVX [10],14.9 µM
same,CC50,EKVX [10]; [13],> 50 µM
same,GI50,M14,4.72 µM
same,TGI,M14,12.4 µM
same,CC50,M14; [13],31.4 µM
same,IC50,PC-3,3.87 µM
same,Activity,HL-60(TB),-46.88%
same,GI50,SN12C,1.22 µM
same,TGI,SN12C,3.66 µM
same,CC50,SN12C; [13],> 50 µM
same,Activity,EKVX [11],88.22%
same,GI50,TK-10,2.34 µM
same,TGI,TK-10,4.94 µM
same,CC50,TK-10; [13],29.2 µM
same,Activity,SNB-75 [12],6.31%
same,GI50,U-251,1.8 µM
same,TGI,U-251,6.83 µM
same,CC50,U-251; [13],30.2 µM
Cc1ccc(C(=O)Nc2c(NC(=O)CN3CCCC3)ccc3c2C(=O)c2ccccc2C3=O)cc1,Activity,OVCAR-8,65.02%
same,Activity,Malme-3M,82.24%
same,Activity,MOLT-4,48.2%
same,Activity,A549 [1],84.88%
same,Activity,MCF7,70.79%
same,Activity,ACHN [6],82.23%
same,Activity,OVCAR-5 [7],102.31%
same,Activity,CCRF-CEM,39.61%
same,Activity,SF-539,81.29%
same,Activity,SF-295 [8],68.97%
same,Activity,SK-MEL-5,61.74%
same,IC50,PC-3,17.6 µM
same,Activity,HL-60(TB),96.11%
same,Activity,EKVX [11],65.93%
same,Activity,SNB-75 [12],66.03%
